Reference: ChEMBL document CHEMBL1629527, “In vitro antifungal activities of bis(alkylpyridinium)alkane compounds against pathogenic yeasts and molds” (Antimicrob Agents Chemother, 2010)

Assays:
[1] = system: Cryptococcus neoformans; experiment: Antifungal activity against Cryptococcus neoformans after 24 to 72 hrs by broth microdilution method; type: functional
Summary of the method: (§1)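 Broth microdilution MIC per CLSI M27-A3 (yeasts) or M38-A2 (molds). RPMI 1640 with L-glutamine, without bicarbonate, buffered to pH 7.0 with 0.165 M MOPS. Final test range for the compounds was 0.175–87.5 μM. Incubation at 35°C with visual reading at 24–72 h. MIC was the lowest concentration giving 100% inhibition versus the growth control (azoles 50% or 100%, by organism). Each isolate was run in duplicate in two independent experiments.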

[2] = system: Candida tropicalis; experiment: Antifungal activity against Candida tropicalis after 48 to 72 hrs; type: functional
Summary of the method: (§2)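 MFC: after the MIC read, 30-μl aliquots from each well without visible growth were plated onto Sabouraud dextrose agar and incubated at 35°C. Reading was at 48–72 h for yeasts and up to 7 days for molds. MFC was the lowest concentration with no colonies.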

[3] = system: Candida parapsilosis; experiment: Antifungal activity against Candida parapsilosis after 48 to 72 hrs; type: functional; summary of the method: as §2
[4] = system: Pichia kudriavzevii; experiment: Antifungal activity against Candida krusei after 48 to 72 hrs; type: functional; summary of the method: as §2
[5] = system: Meyerozyma guilliermondii; experiment: Antifungal activity against Candida guilliermondii after 48 to 72 hrs; type: functional; summary of the method: as §2
[6] = system: Clavispora lusitaniae; experiment: Antifungal activity against Candida lusitaniae after 48 to 72 hrs; type: functional; summary of the method: as §2
[7] = system: Cryptococcus neoformans; experiment: Antifungal activity against Cryptococcus neoformans after 48 to 72 hrs; type: functional; summary of the method: as §2
[8] = system: Cryptococcus gattii species complex; experiment: Antifungal activity against Cryptococcus gattii after 48 to 72 hrs; type: functional, Cryptococcus bacillisporus; summary of the method: as §2
[9] = Toxicity against human erythrocytes assessed as hemolysis; type: cell-based, Erythrocyte
[10] = system: Rhizopus arrhizus; experiment: Antifungal activity against Rhizopus oryzae 05-203111 after 48 to 72 hrs; type: functional
Summary of the method: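 After the broth microdilution MIC read, suspension from every well without visible growth was plated onto Sabouraud dextrose agar and incubated at 35°C, up to 7 days for molds. MFC was taken as the lowest drug concentration with no colonies.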

[11] = system: Candida albicans; experiment: Antifungal activity against Candida albicans after 24 to 72 hrs by broth microdilution method; type: functional
Summary of the method: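 CLSI M27-A3 broth microdilution for yeasts in RPMI 1640 with L-glutamine and no bicarbonate, buffered with 0.165 M MOPS to pH 7.0. Compounds were dissolved in water and tested at 0.175–87.5 μM final, 35°C. MIC was read visually at 24–72 h as 100% inhibition versus growth control. For MFC, 30 μl from clear wells went onto SDA at 35°C for 48–72 h, reading the lowest concentration without colonies. Duplicates, two independent runs.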

[12] = system: Candida tropicalis; experiment: Antifungal activity against Candida tropicalis after 24 to 72 hrs by broth microdilution method; type: functional; summary of the method: as §1
[13] = system: Nakaseomyces glabratus; experiment: Antifungal activity against Candida glabrata after 24 to 72 hrs by broth microdilution method; type: functional; summary of the method: as §1
[14] = system: Candida parapsilosis; experiment: Antifungal activity against Candida parapsilosis after 24 to 72 hrs by broth microdilution method; type: functional; conditions: Lodderomyces parapsilosis; summary of the method: as §1
[15] = system: Candida dubliniensis; experiment: Antifungal activity against Candida dubliniensis after 24 to 72 hrs by broth microdilution method; type: functional; summary of the method: as §1
[16] = system: Aspergillus flavus; experiment: Antifungal activity against Aspergillus flavus ATCC 204304 after 48 to 72 hrs; type: functional; summary of the method: as §2
[17] = Antifungal activity against Paecilomyces lilacinus 05-200601 after 24 to 72 hrs by broth microdilution method; type: functional; conditions: Purpureocillium lilacinum
Summary of the method: (§3)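 Mold isolates subcultured on potato dextrose agar, then tested by CLSI M38-A2 broth microdilution in RPMI 1640 (L-glutamine, no bicarbonate) buffered to pH 7.0 with 0.165 M MOPS. Compounds were dissolved in water and tested at a final 0.175–87.5 μM. Plates were incubated at 35°C. MIC was read visually as the lowest concentration giving 100% inhibition versus the growth control. Each isolate was run in duplicate in two independent experiments.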

[18] = system: Rhizopus arrhizus; experiment: Antifungal activity against Rhizopus oryzae 05-203111 after 24 to 72 hrs by broth microdilution method; type: functional; summary of the method: as §3
[19] = system: Aspergillus flavus; experiment: Antifungal activity against Aspergillus flavus ATCC 204304 after 24 to 72 hrs by broth microdilution method; type: functional; summary of the method: as §1
[20] = system: Aspergillus flavus; experiment: Antifungal activity against Aspergillus flavus 05-203758 after 24 to 72 hrs by broth microdilution method; type: functional; summary of the method: as §1
[21] = system: Aspergillus terreus; experiment: Antifungal activity against Aspergillus terreus 05-202844 after 24 to 72 hrs by broth microdilution method; type: functional; summary of the method: as §1
[22] = system: Lomentospora prolificans; experiment: Antifungal activity against Scedosporium prolificans 05-203060 after 24 to 72 hrs by broth microdilution method; type: functional; summary of the method: as §3
[23] = system: Scedosporium apiospermum; experiment: Antifungal activity against Scedosporium apiospermum 05-203100 after 24 to 72 hrs by broth microdilution method; type: functional; summary of the method: as §3
[24] = system: Lichtheimia corymbifera; experiment: Antifungal activity against Absidia corymbifera 04-200170 after 24 to 72 hrs by broth microdilution method; type: functional; summary of the method: as §1
[25] = system: Cryptococcus gattii species complex; experiment: Antifungal activity against Cryptococcus gattii 05-200122 after 24 to 72 hrs by broth microdilution method; type: functional, Cryptococcus bacillisporus; summary of the method: as §1
[26] = system: Cryptococcus neoformans; experiment: Antifungal activity against Cryptococcus neoformans 05-202523 after 24 to 72 hrs by broth microdilution method; type: functional; summary of the method: as §1
[27] = system: Cryptococcus neoformans; experiment: Antifungal activity against Cryptococcus neoformans ATCC 90112 after 24 to 72 hrs by broth microdilution method; type: functional; summary of the method: as §1
[28] = system: Candida tropicalis; experiment: Antifungal activity against Candida tropicalis 04-202361 after 24 to 72 hrs by broth microdilution method; type: functional; summary of the method: as §1
[29] = system: Candida parapsilosis; experiment: Antifungal activity against Candida parapsilosis ATCC 22019 after 24 to 72 hrs by broth microdilution method; type: functional; conditions: Lodderomyces parapsilosis; summary of the method: as §1
[30] = system: Pichia kudriavzevii; experiment: Antifungal activity against Candida krusei ATCC 6258 after 24 to 72 hrs by broth microdilution method; type: functional; summary of the method: as §1
[31] = system: Candida albicans; experiment: Antifungal activity against Candida albicans ATCC 10231 after 24 to 72 hrs by broth microdilution method; type: functional; summary of the method: as §1
[32] = system: Candida albicans; experiment: Antifungal activity against Candida albicans ATCC 90028 after 24 to 72 hrs by broth microdilution method; type: functional; summary of the method: as §1
[33] = system: Clavispora lusitaniae; experiment: Antifungal activity against Candida lusitaniae after 24 to 72 hrs by broth microdilution method; type: functional; summary of the method: as §1
[34] = Antifungal activity against Exophiala jeanselmei 03-200268 after 24 to 72 hrs by broth microdilution method; type: functional; summary of the method: as §1

CCCCCc1cc[n+](CCCCCCCCCCCC[n+]2ccc(CCCCC)c(C)c2)cc1C.[Cl-].[Cl-]
MIC [1]: 1.28 µg/mL | MIC50 [1]: 0.79 µg/mL | MIC90 [1]: 3.11 µg/mL | MFC50 [2]: 0.79 µg/mL | MFC90 [2]: 1.56 µg/mL | MFC ([2]; Candida tropicalis): 0.39 µg/mL | MFC50 [3]: 49.5 µg/mL | MFC90 [3]: 49.5 µg/mL | MFC ([3]; Lodderomyces parapsilosis): 49.5 µg/mL | MFC50 [4]: 6.22 µg/mL | MFC90 [4]: 6.22 µg/mL | MFC ([4]; Pichia kudriavzevii): 0.79 µg/mL | MFC50 [5]: 0.79 µg/mL | MFC90 [5]: 1.56 µg/mL | MFC ([5]; Meyerozyma guilliermondii): 0.39 µg/mL | MFC50 [6]: 3.11 µg/mL | MFC90 [6]: 6.22 µg/mL | MFC ([6]; Clavispora lusitaniae): 1.56 µg/mL | MFC50 [7]: 0.79 µg/mL | MFC90 [7]: 12.45 µg/mL | MFC ([7]; Cryptococcus neoformans): 0.79 µg/mL | MFC50 [8]: 0.79 µg/mL | MFC90 [8]: 0.79 µg/mL | MFC ([8]; Cryptococcus gattii species complex): 0.79 µg/mL | HC50 [9]: > 129 µM | IC50 [9]: > 48 µM | MFC [10]: 6.3 µg/mL | MIC [11]: 1.36 µg/mL | MIC50 [11]: 1.56 µg/mL | MIC90 [11]: 1.56 µg/mL | MIC [12]: 0.79 µg/mL | MIC50 [12]: 0.79 µg/mL | MIC90 [12]: 0.79 µg/mL | MIC [13]: 0.642 µg/mL | MIC50 [13]: 0.79 µg/mL | MIC90 [13]: 0.79 µg/mL | MIC [14]: 30.6 µg/mL | MIC50 [14]: 24.9 µg/mL | MIC90 [14]: 49.5 µg/mL | MIC [15]: 0.908 µg/mL | MIC50 [15]: 0.79 µg/mL | MIC90 [15]: 0.79 µg/mL | MFC [16]: 25.3 µg/mL | MIC [17]: > 50.7 µg/mL | MIC [18]: 1.58 µg/mL | MIC [19]: 12.7 µg/mL | MIC [20]: 25.3 µg/mL | MIC [21]: 0.7 µg/mL | MIC [22]: 1.58 µg/mL | MIC [23]: 6.3 µg/mL | MIC [24]: 50.7 µg/mL | MIC [25]: 0.79 µg/mL | MIC [26]: 12.7 µg/mL | MIC [27]: 0.79 µg/mL | MIC [28]: 0.79 µg/mL | MIC [29]: 0.79 µg/mL | MIC [30]: 6.3 µg/mL | MIC [31]: 1.58 µg/mL | MIC [32]: 1.58 µg/mL | MIC [33]: 2.71 µg/mL | MIC50 [33]: 3.11 µg/mL | MIC90 [33]: 3.11 µg/mL | MIC [34]: 1.58 µg/mL
